# Source: article PMC3993931 (Journal of Medicinal Chemistry, 2014)
# Key:
# [1] = Aqueous stability, pH 4.88; format: physicochemical; settings: Figure 3 conditions generally, especially acidic (pH 4.88)
# [2] = system: colorectal tumor xenograft; settings: cited from earlier work
# HCT116 cells = test: Cell viability assay; format: cell-based, human; settings: for IC50: Homo sapiens, HCT-116, read-out: antiproliferative activity
# Summary of the method: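 HCT116 cells (ATCC) were grown in DMEM with 10% FBS at 37 °C, 5% CO2. They were seeded at 1 × 10^4 cells/well and treated 24 h later with a range of test-compound concentrations or 1% EtOH solvent control. After 48 h, viability was read by MTT per the kit instructions.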
# HCT116 xenograft = test: In vivo efficacy, HCT116 xenograft mouse model
# VEGFR2 = test: Immunoblot of xenograft tumors for RTK; format: in vivo, mouse; settings: higher dose (0.25 mg/kg), end of efficacy study
# [3] = system: met proto-oncogene receptor (MET); test: Immunoblot analysis for RTK; format: cell-based, human; settings: HCT116, 24 h
# Summary of the method: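 HCT116 cells were seeded at 4 × 10^5 cells/well in 6-well plates and dosed the next day with graded test-compound concentrations or 1% EtOH. After 24 h, whole-cell lysates were made in PhosphoSafe buffer, protein was quantified by BCA, and equal protein was run on 4–12% SDS-PAGE. Blots on PVDF were probed with anti-Met plus secondary antibody, with chemiluminescent detection.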
# [4] = cited from earlier work
smiles,measurement,setting,value
"CC[C@H](C)[C@H]1C(=O)N2CCC[C@H]2C(=O)O[C@H](C(C)(C)C)C[C@@H](C)C[C@H](O)[C@H](C)C2=N[C@@H](CCC(=O)N[C@@H](Cc3ccc(OC)cc3)C(=O)N(C)[C@@H](C)C(=O)N1C)CS2 [Compound 1a, apratoxin S4]",relative in vitro stability,[1],somewhat less stable than 1c
same,potency and efficacy versus apratoxin A,[2]; colorectal tumor xenograft model ref 2a,greater potency and efficacy
same,tolerability in vivo,[2]; ref 2a,much better tolerated
"CC[C@H](C)[C@H]1C(=O)N2CCC[C@H]2C(=O)O[C@H](C(C)(C)C)C[C@@H](C)C[C@H](O)CC2=N[C@@H](CCC(=O)N[C@@H](Cc3ccc(OC)cc3)C(=O)N(C)[C@@H](C)C(=O)N1C)CS2 [Compound 1b, Apratoxin S7]",IC50,HCT116 cells,1 to 2 nM
same,relative in vitro stability,[1],somewhat less stable than 1c
"CC[C@H](C)[C@H]1C(=O)N2CCC[C@H]2C(=O)O[C@H](C(C)(C)C)C[C@@H](C)C[C@H](O)C(C)(C)C2=N[C@@H](CCC(=O)N[C@@H](Cc3ccc(OC)cc3)C(=O)N(C)[C@@H](C)C(=O)N1C)CS2 [Compound 1c, Apratoxin S8]",IC50,HCT116 cells,1 to 2 nM
same,tumor growth inhibition,HCT116 xenograft; 0.1 mg/kg (~2 μg/mouse) daily ip for 16 days,about 50%
same,effect on tumor growth,HCT116 xenograft; 0.25 mg/kg (~5 μg/mouse) daily ip for 16 days,strongly retarded the tumor growth
same,"signs of toxicity (weight loss, abnormal behavior)",HCT116 xenograft; 0.1 and 0.25 mg/kg daily ip for 16 days,did not observe signs of toxicity
same,VEGFR2 expression levels in tumors,VEGFR2,detectable reduction in VEGFR2 expression levels
"CC[C@H](C)[C@H]1C(=O)N2CCC[C@H]2C(=O)O[C@H](C(C)(C)C)C[C@@H](C)C[C@H](O)[C@H](C)C2=N[C@H](CCC(=O)N[C@@H](Cc3ccc(OC)cc3)C(=O)N(C)[C@@H](C)C(=O)N1C)CS2 [Compound 1d, Apratoxin S9]",fold potency over the other apratoxins,"HCT116 cells; all three assays (cell growth, MET levels, VEGF-A secretion)",2–3 fold
same,potency in reducing MET levels,[3],picomolar (subnanomolar) potency
same,relative in vitro stability,[1],slightly enhanced compared with that of 1a
"CC[C@H](C)[C@H]1C(=O)N2CCC[C@H]2C(=O)O[C@H](C(C)(C)C)C[C@@H](C)C[C@H](O)[C@@H](C)C2=N[C@@H](CCC(=O)N[C@@H](Cc3ccc(OC)cc3)C(=O)N(C)[C@@H](C)C(=O)N1C)CS2 [Compound 34-epi-1a, apratoxin S6]",potency relative to 1a,[4]; ref 2a,same potency
CC[C@H](C)[C@H]1C(=O)N2CCC[C@H]2C(=O)O[C@H](C(C)(C)C)C[C@@H](C)C/C=C/C2=N[C@@H](CCC(=O)N[C@@H](Cc3ccc(OC)cc3)C(=O)N(C)[C@@H](C)C(=O)N1C)CS2 [apratoxin E],activity relative to other apratoxins,[4]; ref 1c,much reduced activity
